In ChEMBL document CHEMBL1122695, “C1-Methylated 5-hydroxy-2-(dipropylamino)tetralins: central dopamine-receptor stimulating activity” (1984) one finds ED50 and Motor activity data, which are given here for three compounds.

Active and inactive are the calls of the source. No cut-off for these calls is given here.

The species named for assay [1] is Rattus norvegicus. The experiment in a line: Half maximal decrease of dopa accumulation in limbic portion of reserpinized rats; I =Inactive. The class given is functional, organism-based. Conditions: Limbic system. The method in brief: (§1)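 Reserpinized rats; Dopa accumulation measured after the decarboxylase inhibitor NSD 1015 (100 mg/kg), Dopa determined spectrophotometrically. Compounds in saline, given subcutaneously at four to six dose levels. A dose-response curve was built per compound and brain area (limbic, striatal). ED50 is the dose giving half-maximal decrease of Dopa, estimated graphically. SEM was below 15% of the mean at each point.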

The species named for assay [2] is Rattus norvegicus. The assay is described as follows: Half maximal decrease of dopa accumulation in striatal brain portion of reserpinized rats; I =Inactive. The class given is functional, organism-based. The method in brief: as §1
Assay [3] is filed under the species Rattus norvegicus. The experiment in a line: Reduction in accumulated dopa is indicated with Motor activity value. The class given is functional. The method in brief:
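Rats given reserpine (10 mg/kg ip) 6 h and α-methyl-p-tyrosine methyl ester (250 mg/kg ip) 1 h before testing. Compounds were then given sc in the neck, n = 4, at 1 or 10 mg/kg in saline; controls received saline. Photocell motility meters, one rat per cage, recorded activity for 60 min immediately after dosing, with gross behavior observed.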

For assay [4], the species on record is Rattus norvegicus. The experiment in a line: Half maximal decrease of dopa accumulation in limbic portion of reserpinized rats. The class given is functional. Conditions: Limbic system. The method in brief: as §1
The species named for assay [5] is Rattus norvegicus. The experiment in a line: Half maximal decrease of dopa accumulation in striatal brain portion of reserpinized rats. The class given is functional. The method in brief:
as §1

For the compound `CCCN(CCC)[C@H]1CCc2c(O)cccc2C1(C)C`, the ED50 result in the assay filed under Rattus norvegicus [1] and in the assay listed under Rattus norvegicus [2] was “inactive” each time. In addition, the Motor activity entry in the assay filed under Rattus norvegicus [3] is “inactive”.

On to `Br.CCCN(CCC)[C@H]1CCc2c(O)cccc2[C@H]1C`, for which the ED50 in the assay filed under Rattus norvegicus [4] amounted to 0.67 µmol/kg; in the assay listed under Rattus norvegicus [5], 0.8 µmol/kg. In the assay listed under Rattus norvegicus [3], this compound registered a Motor activity of 52 Counts hr-1.

Regarding `Br.CCCN(CCC)[C@H]1CCc2c(O)cccc2[C@@H]1C`, the ED50 in the assay filed under Rattus norvegicus [4] came to 0.66 µmol/kg; in the assay filed under Rattus norvegicus [5], 0.725 µmol/kg. In the assay filed under Rattus norvegicus [3], this compound showed a Motor activity of 406 Counts hr-1.
